ChEMBL document CHEMBL1127326, “Antitumor agents. 148. Synthesis and biological evaluation of novel 4 beta-amino derivatives of etoposide with better pharmacological profiles” (1994)
Where “and” joins values, the source holds several entries; their conditions need not be identical. Equal values may be shown once.

Experiments:
KB [1] = test: Cytotoxicity against KB cells after a 3 day incubation; type: functional, Homo sapiens; conditions: Homo sapiens, KB, 72 h; read-out: ID50 (the source's name)
Method in brief: (§1)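 KB cells (parental ATCC line and resistant variants) exposed to drug at five concentrations […] for 3 days. ID50 is the concentration giving 50% reduction in cell number, derived from the degree of inhibition at the five concentrations.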

Tumor Cell line [2] = test: Drug molar concentration required to inhibit 50% of human tumor cell growth; type: functional
Method in brief: (§2)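 NCI panel of 54 human tumor lines from eight cancer types, mostly seeded at 20 000 cells/well. Cells were preincubated 24 h without drug, then exposed to five 10-fold dilutions for 48 h, fixed and stained with sulforhodamine B, and read spectrophotometrically. Versus control, GI50 (50% growth inhibition), TGI (0% growth) and LC50 (−50% growth) were calculated; mean graph midpoints average all lines.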

Tumor Cell line [3] = test: Drug concentration required to inhibit total cell growth; type: functional, Homo sapiens; conditions: read-out: Log TGI (converted); method in brief: as §2
[4] = target: T1, DNA topoisomerase II (Homo sapiens) (UniProt P11388+Q02880); test: 50% inhibition of human DNA topoisomerase II; type: protein assay
Nucleic Acid = test: Percentage inhibition of cellular protein-DNA complex formation; type: functional; conditions: Homo sapiens
Tumor Cell line [5] = test: Drug concentration required to cause 50% cell death; type: functional, Homo sapiens; conditions: Homo sapiens, Tumor Cell line
Method in brief: (§3)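 NCI in vitro panel of 54 human tumor cell lines from eight cancer types, mostly seeded at 20 000 cells/well and preincubated 24 h without drug. Five 10-fold dilutions were then added for a further 48 h. Cells were fixed in situ and stained with sulforhodamine B, and bound dye was read spectrophotometrically. LC50 (−50% growth versus control) was taken from five-point dose-response curves and reported as the log10 mean-graph midpoint across lines.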

[6] = target: T1, DNA topoisomerase II (Homo sapiens); test: inhibition of human DNA topoisomerase II; type: protein assay
Tumor Cell line [7] = test: LC 50 is the concentration required to cause 50% cell death; type: functional; conditions: Homo sapiens, read-out: Log LC50 (the source's name) (converted); method in brief: as §3
KB [8] = test: 50% reduction in the number of KB 7D (topoisomerase II, aMDR) resistant variant; type: functional, Homo sapiens; conditions: Homo sapiens, KB; read-out: ID50 (the source's name); method in brief: as §1
KB [9] = test: 50% reduction in the number of KB ATCC cells; type: functional; conditions: Homo sapiens, read-out: ID50 (the source's name); method in brief: as §1
Tumor Cell line [10] = test: Inhibition of human tumor cell growth; type: functional; method in brief: as §2
KB [11] = test: 50% reduction in the number of KB V20C resistant variant; type: functional, Homo sapiens; conditions: Homo sapiens, KB; read-out: ID50 (the source's name); method in brief: as §1

COc1cc([C@@H]2c3cc4c(cc3[C@@H](NCCN3CCOCC3)[C@H]3COC(=O)[C@H]23)OCO4)cc(OC)c1O [listing 1 of 2 here]
IC50 (KB [1]): 4 µM | GI50 (Tumor Cell line [2]; Homo sapiens, Tumor Cell line): 2.45 µM | TGI (Tumor Cell line [3]; Homo sapiens, Tumor Cell line): 10 µM

CCOC(=O)N1CCC(N[C@@H]2c3cc4c(cc3[C@@H](c3cc(OC)c(O)c(OC)c3)[C@H]3C(=O)OC[C@@H]32)OCO4)CC1 [listing 1 of 2 here]
ID50 [4]: 25 µM

COc1cc([C@@H]2c3cc4c(cc3[C@@H](Nc3ccc(C(=O)O)cc3)[C@H]3COC(=O)[C@H]23)OCO4)cc(OC)c1O [listing 1 of 3 here]
Complex formation (Nucleic Acid): > 6.9% and 1.9% | ID50 [4]: > 100 µM

COc1cc([C@@H]2c3cc4c(cc3[C@@H](NCCN(C)C)[C@H]3COC(=O)[C@H]23)OCO4)cc(OC)c1O
GI50 (Tumor Cell line [2]; Homo sapiens, Tumor Cell line): 0.263 µM | LC50 (Tumor Cell line [5]): 21.9 µM | TGI (Tumor Cell line [3]; Homo sapiens, Tumor Cell line): 2.51 µM

COc1cc([C@@H]2c3cc4c(cc3[C@@H](NCCN3CCCCC3)[C@H]3COC(=O)[C@H]23)OCO4)cc(OC)c1O
Complex formation (Nucleic Acid): 183% and 190% | ID50 [6]: 50 µM and 25 µM

COc1cc([C@@H]2c3cc4c(cc3[C@@H](Nc3ccc(C(=O)O)cc3)[C@H]3COC(=O)[C@H]23)OCO4)cc(OC)c1O [listing 2 of 3 here]
GI50 (Tumor Cell line [2]): 12.9 µM | TGI (Tumor Cell line [3]): 52.5 µM

COc1cc([C@@H]2c3cc4c(cc3[C@@H](NCCCN(C)C)[C@H]3COC(=O)[C@H]23)OCO4)cc(OC)c1O
GI50 (Tumor Cell line [2]): 0.331 µM | CC50 (Tumor Cell line [7]): 12.6 µM | TGI (Tumor Cell line [3]): 2.19 µM | IC50 (KB [8]): 0.66 µM

COc1cc([C@@H]2c3cc4c(cc3[C@@H](NCCN3CCOCC3)[C@H]3COC(=O)[C@H]23)OCO4)cc(OC)c1O [listing 2 of 2 here]
ID50 [4]: 50 µM

COc1cc([C@@H]2c3cc4c(cc3[C@@H](O[C@@H]3O[C@@H]5CO[C@@H](C)O[C@H]5[C@H](O)[C@H]3O)[C@H]3COC(=O)[C@H]23)OCO4)cc(OC)c1O [ETOPOSIDE]
Complex formation (Nucleic Acid): 100% | IC50 (KB [9]): 0.32 µM | IC50 (KB [1]): 0.2 µM | GI50 (Tumor Cell line [10]): 83.2 µM | IC50 (KB [8]): 18 µM | IC50 (KB [11]): 2.3 µM

CCOC(=O)N1CCC(N[C@@H]2c3cc4c(cc3[C@@H](c3cc(OC)c(O)c(OC)c3)[C@H]3C(=O)OC[C@@H]32)OCO4)CC1 [listing 2 of 2 here]
IC50 (KB [1]): 0.74 µM | GI50 (Tumor Cell line [2]; Homo sapiens, Tumor Cell line): 1.35 µM | TGI (Tumor Cell line [3]; Homo sapiens, Tumor Cell line): 7.76 µM

COc1cc([C@@H]2c3cc4c(cc3[C@@H](Nc3ccc(C(=O)O)cc3)[C@H]3COC(=O)[C@H]23)OCO4)cc(OC)c1O [listing 3 of 3 here]
IC50 (KB [1]): > 4 µM | GI50 (Tumor Cell line [2]; Homo sapiens, Tumor Cell line): 8.51 µM | TGI (Tumor Cell line [3]): 15.8 µM
